From article PMC7522377 (International Journal of Pharmaceutics: X, 2020)
Structures can show the parent of a compound that is named as a salt.

Key:
MiaPaCa-2 cells [1] = experiment: Cytotoxicity in 2D culture, Alamar blue assay; type: cell-based; conditions: Homo sapiens, MIA PaCa-2, 48 h, read-out: IC50 μM (2D MiaPaCa-2 culture)
Outline: (§1)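 Cells in DMEM (high glucose, 10% FBS, 1% PenStrep) were seeded at 1 × 10³/well and kept at 37 °C, 5% CO2. At 70–75% confluence they were treated for 48 h in triplicate per concentration; GemHCl ran 5–60 μM, diluted from a PBS stock into medium. Viability: 0.05% resazurin added for 4 h, fluorescence read at ex 560/580, em 590/610 nm; percent viable cells calculated; n = 3.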

MiaPaCa-2 cells [2] = experiment: Cytotoxicity in 3D spheroid culture, Alamar blue assay; type: cell-based; conditions: Homo sapiens, MIA PaCa-2, 48 h, read-out: IC50 μM (3D MiaPaCa-2 culture)
Outline: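 MiaPaCa-2 cells were seeded at 3.0 × 10⁴/well in spheroid-forming plates and grown 72 h to form spheroids. Half the medium was then replaced with drug in growth medium for 48 h at 37 °C, 5% CO2. Resazurin (0.05%) was added for 4 h, and fluorescence was read at ex 560/580, em 590/610 nm to give percent viability.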

PPCL-46 cells [3] = experiment: Cytotoxicity in 2D culture, Alamar blue assay; type: cell-based; conditions: Homo sapiens, 48 h, read-out: IC50 μM (2D PPCL-46 culture), 48 h treatment, mean ± SEM, n = 3
Outline: as §1

PPCL-46 cells [4] = experiment: Cytotoxicity and spheroid integrity in 3D spheroid culture, Alamar blue assay; type: cell-based, human
[5] = Pharmacokinetic study after single intravenous bolus; type: in vivo; conditions: mice, iv bolus 30 mg/kg Gem equivalent, one-compartment model
Outline: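 Normal healthy mice were grouped as control, gemcitabine hydrochloride, or test compound. Each received a single intravenous bolus of 30 mg/kg gemcitabine equivalent; controls got 0.9% NaCl saline. Gemcitabine was measured in blood and tissue supernatants by peak area. Recovery was checked against control supernatants spiked with 0.5 μg/mL gemcitabine. Groups were compared by t-test.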

[6] = Acute toxicity: liver enzymes activity; type: in vivo, mice; conditions: serum
Outline: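 Blood was drawn 24 h after one IV dose of 30 mg/kg gemcitabine equivalent; controls were untreated. Serum was spun at 3500 rpm for 6 min, serially diluted, and run in triplicate in kit enzyme/substrate mixes at 37 °C. AST: glutamate standard, 450 nm. ALT: pyruvate standard, 595 nm. Activity = product formed × dilution / (reaction time × sample volume).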

liver and kidney tissues = experiment: Acute toxicity: histology; type: in vivo, mice; conditions: 30 mg/kg Gem equivalent, single iv bolus, H&E staining
Outline: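 Normal healthy mice got one IV bolus of test compound or GemHCl at 30 mg/kg gemcitabine equivalent; controls got none. Liver and kidneys were rinsed in PBS and fixed in 10% neutral buffered formalin for 48 h at room temperature. Tissue was paraffin-embedded, cut at 5 μm, H&E-stained and examined by light microscopy at 20×.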

EGFR = experiment: Immunohistochemical staining of PDX tumor sections; type: in vivo, human; conditions: PDX tumor tissue of treated mice
Outline: (§2)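 PDX tumours from treated mice were excised, PBS-washed, fixed 24 h in 10% buffered formalin and moved to 70% ethanol. Sections were immunostained for the target protein, dehydrated, coverslipped and scanned as whole slides at 40×. Staining was scored on the IHC scale (0, 1+, etc.).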

HER2 = experiment: Immunohistochemical staining of PDX tumor sections; type: in vivo, human; conditions: PDX tumor tissue of treated mice
Outline: as §2

VEGF receptor = experiment: Immunohistochemical staining of PDX tumor sections; type: in vivo, human; conditions: PDX tumor tissue of treated mice
Outline: as §2

[7] = 24 h after 30 mg/kg Gem equivalent iv, mean ± SD, n = 3

Nc1ccn([C@@H]2O[C@H](CO)[C@@H](O)C2(F)F)c(=O)n1 [GemHCl, Gemcitabine Hydrochloride]
IC50 (MiaPaCa-2 cells [1]): 45.7 ± 1.4 µM
IC50 (MiaPaCa-2 cells [2]): 55.8 ± 1.2 µM
IC50 (PPCL-46 cells [3]): 75.5 ± 1.9 µM
IC50 (PPCL-46 cells [4]; Homo sapiens, 48 h, read-out: IC50 μM (3D PPCL-46 culture)): 95.2 ± 1.4 µM
PPCL-46 spheroidal integrity after treatment (PPCL-46 cells [4]; varying concentrations, images of spheroids): smaller surface spheroidal area with less non-spheroidal shapes
AUC (0-t) [5]: 28.2 ± 4.3 µg·h/mL
Vss (volume of distribution at steady state) [5]: 21.7 ± 3.6 μg/(μg/mL)
AST level compared with control group ([6]; 30 mg/kg Gem equivalent): no statistically significant elevation
ALT [6, 7]: 232 ± 28 mUnits/mL
AST [6, 7]: 85 ± 9 mUnits/mL
histopathological examination of kidney and liver compared to control (liver and kidney tissues): no significant morphological changes
EGFR expression (IHC score) (EGFR): IHC 1+
HER2 expression (IHC score) (HER2): IHC 2+
VEGF receptor expression (IHC score) (VEGF receptor): IHC 3+
